Most compounds without a hit are left out; they make up all but 3.6% or so of the library.
UCH37 inh: inhibitors of human UCH37 deubiquitinase, primary screen, biochemical, Ub-AMC cleavage, fluorescence; purified proteasome/UCH37; inhibition, % (concentration not given with the values); 330,000 compounds, 0.33% hits; AID 588478, 2011;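 active = mean inhibition over replicate wells above about 20%, limit read from the data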;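 also: 0% = compound-free wells with enzyme and 100% = wells lacking proteasome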
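Material: human UCH37 enzyme supplied as purified proteasome complex. Measure: % inhibition of Ub-AMC cleavage fluorescence. Medium: pH 7.4 Tris-HCl (50 mM) with ovalbumin, ATP-MgCl2, DTT. Times: 30 min preincubation with enzyme, 25 min cleavage at room temperature. Detection: AMC fluorescence intensity at 355/460 nm.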
ATG4B inhibitor: ATG4B protease inhibitors, primary screen, biochemical, fluorescence, uHTS; Cysteine protease ATG4B (Homo sapiens), Q9Y4P1; ATG4B cleavage of LC3-PLA2, NBD-HPC fluorescence, 1 h; inhibition, % at 8.33 µM; 340,000 compounds, 0.51% hits; AID 504462, 2011; in the data active = inhibition above about 40%
Target sequence (Q9Y4P1 whole entry, looked up): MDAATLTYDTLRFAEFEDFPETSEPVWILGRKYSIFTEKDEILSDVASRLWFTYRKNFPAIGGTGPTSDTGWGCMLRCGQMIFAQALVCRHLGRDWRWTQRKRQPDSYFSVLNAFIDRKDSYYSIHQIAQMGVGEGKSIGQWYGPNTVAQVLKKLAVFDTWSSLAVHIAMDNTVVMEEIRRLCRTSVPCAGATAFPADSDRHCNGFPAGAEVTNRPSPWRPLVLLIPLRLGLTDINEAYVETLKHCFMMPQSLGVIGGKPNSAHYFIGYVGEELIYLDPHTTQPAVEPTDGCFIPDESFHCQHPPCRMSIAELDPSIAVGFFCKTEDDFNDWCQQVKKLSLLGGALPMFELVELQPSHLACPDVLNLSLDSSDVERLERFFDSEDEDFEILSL
NadD block: inhibitors of S. aureus NadD, primary screen, biochemical, colorimetric, uHTS; purified NadD enzyme, colorimetric absorbance read-out; inhibition, % at 20 µM; AID 602399, 2012; 360,000 compounds, 0.78% hits; in the data active = inhibition above about 26%
GRIN3A LBD mod: binders of NR3A ligand-binding domain, primary screen, biophysical, differential scanning fluorimetry, uHTS; Glutamate receptor ionotropic, NMDA 3A (GRIN3A) ligand-binding domain; NR3A LBD differential scanning fluorimetry, Tm shift; 0% = protein alone, 100% = glycine-bound protein; Tm shift relative to glycine control, % at 25 µM; 340,000 compounds, 2.5% hits; AID 1259313, 2017;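 active = melting temperature shift of at least 10% of the positive control shift, at one fixed dose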
SENP1 inh: human SENP1 catalytic domain inhibitors, primary screen, biochemical, FRET, uHTS. Sentrin-specific protease 1 (Homo sapiens), Q9P0U3. recombinant SENP1 catalytic domain, CyPet-SUMO1-YPet FRET cleavage. inhibition, % at 10 µM. 360,000 compounds, 0.21% hits. AID 624204, 2012;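 active = inhibition at least 30% at 10 µM, raw YFP signal under a set limit, fluorescence ratio 0.5 to 1.5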;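 also: 0% = enzyme with DMSO and 100% = no enzyme wells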
Target sequence (Q9P0U3 419-644 limits assumed): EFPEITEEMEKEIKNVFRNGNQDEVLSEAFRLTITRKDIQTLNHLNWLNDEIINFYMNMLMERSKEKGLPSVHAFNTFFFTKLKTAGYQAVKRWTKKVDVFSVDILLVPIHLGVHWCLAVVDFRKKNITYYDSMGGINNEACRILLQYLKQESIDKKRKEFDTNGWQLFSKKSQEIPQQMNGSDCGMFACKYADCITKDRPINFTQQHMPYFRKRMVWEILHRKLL
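Test system: human SENP1 catalytic domain; medium: Tris pH 8 buffer plus EDTA, NaCl, BME, BSA, NP40, catalase; incubation: 50 min reaction at room temperature; technique: FRET, CFP and YFP emission; controls: no-enzyme low control and enzyme-plus-DMSO high control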
NadD conf: inhibitors of S. aureus NadD, confirmation, biochemical, colorimetric, single concentration. shares compounds with NadD block. purified S. aureus NadD, colorimetric enzyme assay. inhibition, % at 20 µM. 2,000 compounds, 13% hits; in the data active = inhibition mostly above about 42%, no sharp cut-off; inactive = mostly below about 42%
An asterisk follows results filed as active; i = inactive; · = no result shown.

SMILES | UCH37 inh | ATG4B inhibitor | NadD block | GRIN3A LBD mod | SENP1 inh | NadD conf
S=c1[nH]nc(-c2ccccn2)n1N=Cc1cccc(Cl)c1 | 4 | · | · | · | · | ·
Cc1ccc(C(=O)c2oc3ccccc3c2NC(=O)c2cc(-c3ccccc3O)n[nH]2)cc1 | -37 | 22 | 34* | 31* | -20 | 5
O=C(c1cccc(S(=O)(=O)N2CCN(c3ccc(F)cc3)CC2)c1)N1CCN(c2ccccc2O)CC1 | 4 | -54 | 38* | 1 | 1 | 9
CC(=O)c1ccccc1NC(=O)CN1C(=O)CS/C1=C\c1nc(-c2ccc(C)cc2)cs1 | -11 | -6 | 46* | 1 | -2 | 2
O=C(Nc1ccc([N+](=O)[O-])cc1)Nc1nc(-c2ccc(Cl)s2)cs1 | 2 | -10 | 51* | 416* | 2 | 5
COc1cc(C=NNS(=O)(=O)c2ccccc2)ccc1OS(=O)(=O)c1ccc(C)cc1 | 6 | · | · | · | · | ·
COc1ccc(C2CC(c3ccccc3F)=NN2c2ccc(S(N)(=O)=O)cc2)cc1 (configuration not stated) | i | -2 | 5 | 3 | -175 | ·
COc1ccc(C(=O)Nc2ccc(N3CCCC3)cc2)cc1 | -1 | -3 | 40* | -1 | -1 | 0
COc1cccc(/C=C2/C(=O)NN(c3ccccc3)C2=O)c1 | 3 | 2 | -1 | -1 | 2 | ·
COc1ccc(C=NNc2cc(C)nc(N3CCOCC3)n2)c(OC)c1 | -1 | · | · | · | · | ·
CC(C)c1ncc(C(O)c2cccc3ccccc23)n1C (configuration not stated) | 0 | -8 | -7 | -2 | 2 | ·
Cc1ccnc(NS(=O)(=O)c2ccc(N3C(=O)c4c(Cl)c(Cl)c(Cl)c(Cl)c4C3=O)cc2)n1 | 3 | -3 | 34* | 28* | -1 | 6
N#CCSc1nc2ccc(N3CCCCC3)cc2c(=O)n1Cc1ccccc1 | -49 | 4 | 41* | -1 | -46 | 6
CC(C)(C)C(=O)C=c1[nH]c(=O)c(=Cc2ccc(F)cc2)s1 | 0 | · | · | · | · | ·
Cn1c(=O)[nH]c(=O)c2c1[nH]c(=S)n2CCCc1ccccc1 | 6 | 3 | 32* | -1 | 2 | 21
O=C1NC[C@H](Cc2ccccc2)N(C[C@@H]2CCCN2C[C@H](Cc2ccc(O)cc2)N2C[C@H](Cc3ccccc3)N(CC3CCCCCC3)C(=O)C2=O)C1=O | · | · | 39* | · | 2 | 48*
COc1ccc(S(=O)(=O)N2CCOCC2)cc1NC(=O)COC(=O)CCOc1ccc(C)cc1 | 1 | -5 | -6 | 2 | 1 | ·
Nc1nnc(SCC(=O)Nc2cccc(S(=O)(=O)N3CCOCC3)c2)s1 | 0 | 1 | -1 | -2 | 2 | ·
COc1ccc(COc2cc(-c3cccc(OC)c3)nc3ccc(NC(=O)c4ccc(Cl)cc4)cc23)cc1 | -2 | -11 | 59* | 10 | 1 | 11
Oc1ccc(C[C@@H](CN2CCCC2CN2C(=S)NC[C@@H]2Cc2ccccc2)N2C[C@H](Cc3ccccc3)N(CC3CCCCC3)C2=S)cc1 (some centres not stated) | · | · | 44* | · | -1 | 13
O=C(c1cc(COc2c(F)cccc2F)on1)N1CCC(c2ccccc2F)C1 (configuration not stated) | 4 | 29 | 3 | 0 | -1 | ·
CC(C)(Sc1ccc(CCN(CCCCC2CCCCC2)C(=O)NC2CCCCC2)cc1)C(=O)O | 7 | 8 | 46* | -1 | 3 | 18
CNC(=S)Nc1ccc([N+](=O)[O-])c(C)c1 | 7 | -3 | -6 | 1 | 3 | ·
Oc1ccc(C[C@H]2CNC(=S)N2CC2CCCN2C[C@H](Cc2ccc(O)cc2)N2C[C@H](Cc3ccc(O)cc3)N(CC3CCCCCC3)C2=S)cc1 (some centres not stated) | · | · | 55* | 28* | -3 | 41
O=C(CSc1ncn(-c2ccccc2)n1)Nc1ccc2c(c1)OCCO2 | 3 | -7 | -9 | 0 | 2 | ·
SMILES | UCH37 inh | ATG4B inhibitor | NadD block | GRIN3A LBD mod | SENP1 inh | NadD conf
C=C(C)[C@@H]1CC[C@]2(C(=O)O)CC[C@]3(C)[C@H](CC[C@@H]4[C@@]5(C)CC[C@H](O)C(C)(C)[C@@H]5CC[C@]43C)[C@@H]12 | -1 | 15 | 53* | 1 | 0 | 13
COc1cc(OC)c(C(=O)NN=Cc2ccoc2)cc1OC | 5 | · | · | · | · | ·
Cc1ccc(-c2n[nH]c(=S)n2/N=C/C=C/c2ccccc2[N+](=O)[O-])cc1 | · | 1 | 35* | 1 | -2 | 20
O=[N+]([O-])c1ccc(N/N=C/c2sc(N3CCOCC3)nc2-c2ccccc2)c(S(=O)(=O)Nc2ccc(Cl)cc2)c1 | · | 13 | 58* | 21* | -8 | 5
CC(C)(C)NCC(=O)NN=Cc1ccc(OCc2ccccc2)cc1 | 5 | · | · | · | · | ·
CCCN(CCC)Cc1c(C(=O)NN=Cc2ccco2)nnn1-c1nonc1N | 2 | · | · | · | · | ·
COc1ccccc1Cc1c(-c2ccco2)nc2ccc(Br)cn12 | · | · | 45* | · | -1 | 26
Oc1ccc(C[C@H]2CNC(=S)N2CC2CCCN2C[C@H](Cc2ccc(O)cc2)N2C[C@H](Cc3ccccc3)N(CC3CCCCCC3)C2=S)cc1 (some centres not stated) | · | · | 45* | 20* | 1 | 31
CC(C)COC(=O)C(C#N)c1nc2ccccc2nc1N1CCN(Cc2ccc3c(c2)OCO3)CC1 (configuration not stated) | -2 | -1 | 31* | 0 | -34 | 9
CC(C)/C(C=O)=C(\NC1CCCCC1)c1ccccc1 | 4 | · | · | · | · | ·
COc1cccc(NC(=O)c2ccncc2)c1 | 0 | 0 | -3 | -3 | 0 | ·
COc1ccccc1Cc1c(-c2ccco2)nc2ccc(Cl)cn12 | · | · | 30* | · | -5 | 6
CC(=NNC(=O)C1CC1)c1cccc(NC(=O)c2cccc(Cl)c2)c1 | 0 | · | · | · | · | ·
CCOC(=O)c1sc(NC(=O)c2cccc(S(=O)(=O)N3CCc4ccccc43)c2)c(C#N)c1C | 1 | 3 | 36* | 21* | -33 | 4
COCc1cc(C)nc(OCC(=O)NN=Cc2ccc(O)cc2O)c1C#N | 8 | · | · | · | · | ·

Compound activity deposited in PubChem BioAssay by several laboratories.
